2 compounds from ChEMBL document CHEMBL1275387, “Intramolecular reductive cyclization strategy to the synthesis of (-)-6-methyl-3-hydroxy-piperidine-2-carboxylic acid, (+)-6-methyl-(2-hydroxymethyl)-piperidine-3-ol and their glycosidase inhibitory activity” (Bioorg Med Chem, 2010) can be followed below.

Experiment [1] has as its system Prunus dulcis. As to the kind of experiment: (§1) Inhibition of almond seed beta-glucosidase at 1 mM after 90 mins by spectrophotometric analysis. In short, it runs like this:
(§2)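 Each enzyme was screened with inhibitor at a single concentration of 1 mM, and percent inhibition was recorded. Reported values are the average of three sets of assays.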

Experiment [2] is described as follows: as §1. Also noted: species or system Prunus dulcis. In short, it runs like this: as §2
Experiment [3] in a line: Inhibition of Geobacillus toebii BK1 alpha-galactosidase after 90 mins by spectrophotometric analysis.
For experiment [4], the system named is Prunus dulcis. Briefly: (§3) Inhibition of almond seed alpha-mannosidase at 1 mM after 90 mins by spectrophotometric analysis. In short, it runs like this: as §2
Experiment [5] is described as follows: as §3. Also noted: species or system Prunus dulcis. The gist of the method: as §2
Experiment [6] has as its system Prunus dulcis. Briefly: (§4) Inhibition of almond seed beta-galactosidase at 1 mM after 90 mins by spectrophotometric analysis. The gist of the method:
as §2

Experiment [7] is described as follows: as §4. Also noted: species or system Prunus dulcis. The gist of the method: as §2
Experiment [8] in a line: Non-competitive inhibition of Geobacillus toebii BK1 alpha-galactosidase after 90 mins by Lineweaver-Burke plot analysis.
Experiment [9] has as its system Prunus dulcis. As to the kind of experiment: (§5) Inhibition of almond seed alpha-galactosidase at 1 mM after 90 mins by spectrophotometric analysis. The gist of the method:
as §2

Experiment [10] can be described thus: as §5. Also noted: species or system Prunus dulcis. In short, it runs like this:
as §2

For experiment [11], the system named is Prunus dulcis. As to the kind of experiment: (§6) Inhibition of almond seed N-Acetyl-beta-D-glucosaminidase at 1 mM after 90 mins by spectrophotometric analysis. The gist of the method: as §2
A short description of experiment [12]: as §6. Details: species or system Prunus dulcis; call rule not given here. The gist of the method:
as §2

Experiment [13] is described as follows: Competitive inhibition of yeast alpha-glucosidase after 90 mins by Lineweaver-Burke plot analysis. Details: species or system Saccharomyces cerevisiae.
A short description of experiment [14]: Inhibition of yeast alpha-glucosidase after 90 mins by spectrophotometric analysis. Details: species or system Saccharomyces cerevisiae.
In a further experiment the test system is Saccharomyces cerevisiae. As to the kind of experiment: (§7) Inhibition of yeast alpha-glucosidase at 1 mM after 90 mins by spectrophotometric analysis. In short, it runs like this:
as §2

Experiment [15] is described as follows: as §7. Details: species or system Saccharomyces cerevisiae. In short, it runs like this:
as §2

The test system of another experiment is Geobacillus toebii. As to the kind of experiment: (§8) Inhibition of Geobacillus toebii BK1 alpha-galactosidase at 1 mM after 90 mins by spectrophotometric analysis. In short, it runs like this: as §2
Experiment [16] in a line: as §8. The gist of the method: as §2

As to `C[C@H]1CC[C@@H](O)[C@@H](C(=O)O)N1`, the inhibition in the experiment with Prunus dulcis [1], in the experiment on Prunus dulcis [4], in the experiment with Prunus dulcis [6], in the experiment with Prunus dulcis [9] and in the experiment on Prunus dulcis [11] was less than 50% in each case. The Ki result in experiment [2] is “Not Active”; in experiment [5], “Not Active”; in experiment [7], “Not Active”; in experiment [8], 26 µM; in experiment [10] it was “Not Active”; in [12], “Not Active”. This compound returned a Ki in experiment [13] of 71 µM. For the same compound, the IC50 in experiment [3] came out at 180 µM; in [14], 1150 µM.

Take `C[C@H]1CC[C@@H](O)[C@@H](CO)N1`: the inhibition in the experiment on Prunus dulcis [1], in the experiment on Prunus dulcis [4], with Prunus dulcis [6], with Saccharomyces cerevisiae, in the experiment on Prunus dulcis [9] and in the experiment on Prunus dulcis [11] was less than 50% each time. In the experiment with Geobacillus toebii, this compound showed an inhibition of less than 50%. The Ki entry in experiment [2], in experiment [5], in experiment [7], in experiment [15], in experiment [10] and in experiment [12] was “Not Active” throughout. Moreover, the Ki result in experiment [16] is “Not Active”.

One may read the inhibition as how much of the control response was suppressed. Read a high inhibition as a strong effect. The Ki is a measure of affinity in units of concentration, obtained from inhibition or displacement. In general, IC50 refers to the point on the concentration scale where inhibition reaches its midpoint. The low end stands for inhibition by little substance, the high end for a need for much substance.
